For orientation: IC50 means the midpoint of a concentration-inhibition curve. By inhibition is commonly meant how much of the control response was suppressed.

Activity calls are given as the source filed them. The rule behind the calls is not given here.

Test [1] relates to HCT-116. The test can be described thus: Induction of apoptosis in human HCT116 cells assessed as PARP cleavage at 50 nM after 48 hrs by Western blot analysis. It is filed as functional, cell-based.
Test [2] has as its system HCT-116. Description: Induction of apoptosis in human HCT116 cells assessed as increase in apoptotic body formation after 48 hrs by DAPI staining based fluorescence microscopy. It is filed as functional, cell-based. In outline:
(§1)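 HCT-116 cells exposed to 1, 2.5 and 5 μM for 48 h, nuclei stained with DAPI and examined by fluorescence microscopy for chromatin condensation and apoptotic bodies; untreated and paclitaxel controls.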

Test [3] concerns HCT-116. The test can be described thus: Induction of apoptosis in human HCT116 cells assessed as chromatin condensation after 48 hrs by DAPI staining based fluorescence microscopy. It is filed as functional, cell-based. A digest of the protocol:
as §1

The nature of test [4]: Anticancer activity against human HCT116 cells assessed as growth inhibition after 24 hrs by sulforhodamine B assay. As to conditions: HCT-116, 24 h. It is filed as functional, cell-based. In outline:
(§2)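 SRB assay on human cancer cell lines over a range of concentrations; inhibitory values calculated from concentration–response data, mean ± SD of three experiments.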
In general terms: In SRB staining, fixed cells bind dye roughly in proportion to their protein.

Test [5] relates to HCT-116. Description: Induction of apoptosis in human HCT116 cells assessed as loss of mitochondrial membrane potential after 48 hrs by rhodamine 123 staining based confocal microscopy. It is filed as functional, cell-based. A digest of the protocol:
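Rhodamine-123 staining of HCT-116 cells treated at 1, 2.5 and 5 μM; mitochondrial fluorescence intensity read by laser scanning confocal microscopy; paclitaxel (50 nM) positive control; mean ± SD.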

A short description of test [6]: Anticancer activity against human HT1080 cells assessed as growth inhibition at 100 uM after 24 hrs by sulforhodamine B assay. It is filed as functional. As to conditions: HT-1080, 24 h.
Test [7] is described as follows: Cytotoxicity against human FR2 cells assessed as growth inhibition after 24 hrs by sulforhodamine B assay. As to conditions: FR2, 24 h. It is filed as cell-based.
The nature of test [8]: Anticancer activity against human PC3 cells assessed as growth inhibition at 100 uM after 24 hrs by sulforhodamine B assay. It is filed as functional. The settings on record: PC-3, 24 h.
Test [9] has as its system HCT-116. Description: Induction of apoptosis in human HCT116 cells assessed as PARP cleavage at 1 to 5 uM after 48 hrs by Western blot analysis. It is filed as functional, cell-based. A digest of the protocol:
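HCT-116 cells incubated 48 h at 1, 2.5 and 5 μM; intact and cleaved PARP-1 detected by western blot, β-actin loading control; paclitaxel positive control.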

In test [10] the test system is HCT-116. Description: Anticancer activity against human HCT116 cells assessed as inhibition of colony formation at 1 to 5 uM after 48 hrs by clonogenic assay. It is filed as functional, cell-based. In outline:
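HCT-116 cells treated at 1, 2.5 and 5 μM, then reseeded at suitable dilution (500 cells for untreated control) in six-well plates to form colonies over 1-3 weeks; survival fraction expressed relative to untreated control; paclitaxel positive control.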

Test [11] has as its system A549. Description: Anticancer activity against human A549 cells assessed as growth inhibition at 100 uM after 24 hrs by sulforhodamine B assay. It is filed as functional. As to conditions: A549, 24 h.
For a further test, the system named is T47D. Description: Anticancer activity against human T47D cells assessed as growth inhibition after 24 hrs by sulforhodamine B assay. It is filed as functional, cell-based. In outline: as §2
For test [12], the system named is A549. Description: Anticancer activity against human A549 cells assessed as growth inhibition after 24 hrs by sulforhodamine B assay. It is filed as functional, cell-based. The settings on record: A549, 24 h. A digest of the protocol: as §2
Test [13] is described as follows: Anticancer activity against human PC3 cells assessed as growth inhibition after 24 hrs by sulforhodamine B assay. It is filed as functional, cell-based. As to conditions: PC-3, 24 h. In outline: as §2
The test system of test [14] is HCT-116. Description: Induction of ROS generation in human HCT116 cells after 48 hrs by 2',7'-dichlorofluorescien diacetate staining based fluorescence microscopy. It is filed as functional, cell-based. A digest of the protocol: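 HCT-116 cells exposed 48 h at 1 and 2.5 μM, loaded with DCFDA; DCF fluorescence measured by imaging and spectrofluorometry; H2O2 positive control.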

Test [15] in a line: Anticancer activity against human HCT116 cells assessed as growth inhibition at 100 uM after 24 hrs by sulforhodamine B assay. The settings on record: HCT-116, 24 h. It is filed as functional.

For the molecule `CC(=O)O[C@H]1C(=O)[C@@]2(C)[C@H]([C@H](OC(=O)c3ccccc3)[C@]3(O)C[C@H](OC(=O)[C@H](O)[C@@H](NC(=O)c4ccccc4)c4ccccc4)C(C)=C1C3(C)C)[C@]1(OC(C)=O)CO[C@@H]1C[C@@H]2O`, the result in the test with HCT-116 [1] and in the test with HCT-116 [2] was Active.
As for `COC(=O)[C@@]1(C)C(=O)/C(=C/c2ccncc2)C[C@]2(C)[C@H]3CC=C4[C@@H]5[C@@H](C)[C@H](C)CC[C@]5(C)CC[C@@]4(C)[C@]3(C)CC[C@@H]12`, the Activity result with HCT-116 [3], with HCT-116 [2], in the test on HCT-116 [5] and in the test on HCT-116 [14] was “Dose-dependent effect” each time. Also, the IC50 in [4] stood at 1840 nM; in [7], 21400 nM; in the test with T47D, 1260 nM; in the test with A549 [12] it was 2130 nM; in [13], 1960 nM. In addition, the inhibition at 100 µM in [6] is 95%; in [8] it was 100%; in the test with A549 [11] it was 99%; in test [15], 100%. For the same molecule, in the test on HCT-116 [9], the outcome was Active. For the same molecule, the inhibition result in the test with HCT-116 [10] was “Dose-dependent effect”.

These data come from ChEMBL document CHEMBL3745626, “Synthesis of β-boswellic acid derivatives as cytotoxic and apoptotic agents” (Bioorg Med Chem Lett, 2016).
